Assay [1] concerns HX62 cell line. The assay is described as follows: Compound was tested for in vitro growth inhibition of Ovarian carcinoma cell line panel HX62. It counts as functional, cell-based, Homo sapiens. The gist of the method:
(§1)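 Ovarian lines grown as monolayers in DMEM with 10% FBS, insulin, hydrocortisone and L-glutamine under 6% CO2. Cells were seeded at 3–5 × 10³/well and left to attach overnight. Compounds were freshly dissolved in DMA or water and applied for 96 h in quadruplicate wells. Growth was measured by SRB and reported as IC50.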

Assay [2] has as its system CH1. The assay is described as follows: Compound was tested for in vitro growth inhibition of Ovarian carcinoma cell line panel CH1-R. It counts as functional, cell-based. The method in brief:
as §1

The test system of assay [3] is SK-OV-3. The assay is described as follows: Compound was tested for in vitro growth inhibition of primary panel tumor cell line SK-OV-3. The format is functional, cell-based, Homo sapiens. The gist of the method: (§2)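 Primary-panel lines kept in L15, RPMI 1640 plus pyruvate, or MEM, each with 10% FBS. Cells were seeded at 5×10^4–10^5 cells/mL, preincubated 24 h, then exposed 4 h to 0–200 μg/mL from a 2 mg/mL stock in 10% DMA/PBS. After washout and 72 h further growth, cells were read by SRB. IC50 was the concentration giving 50% survival versus untreated controls.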

The test system of assay [4] is A2780. Put plainly: Compound was tested for in vitro growth inhibition of Ovarian carcinoma cell line panel A2780. The format is functional, cell-based, Homo sapiens. The gist of the method: as §1
Assay [5] relates to HT-1376. The assay is described as follows: Compound was tested for in vitro growth inhibition of primary panel tumor cell line HT1376. It counts as functional, cell-based, Homo sapiens. The method in brief:
as §2

For assay [6], the system named is HT-29. Put plainly: Compound was tested for in vitro growth inhibition of primary panel tumor cell line HT-29/219. It counts as functional, cell-based, Homo sapiens. The method in brief:
as §2

Assay [7] concerns SW-620. The assay is described as follows: Compound was tested for in vitro growth inhibition of primary panel tumor cell lines SW620. It counts as functional, cell-based, Homo sapiens. The method in brief:
as §2

Assay [8] concerns SW 1116. Put plainly: Compound was tested for in vitro growth inhibition of primary panel tumor cell line SW1116. The format is functional, cell-based, Homo sapiens. The method in brief:
as §2

Assay [9] relates to A2780. Put plainly: Compound was tested for in vitro growth inhibition of Ovarian carcinoma cell line panel A2780-R. It counts as functional, cell-based, Homo sapiens. The gist of the method:
as §1

Assay [10] has as its system SK-OV-3. The assay is described as follows: Compound was tested for in vitro growth inhibition of Ovarian carcinoma cell line panel SK-OV-3. It counts as functional, cell-based, Homo sapiens. The gist of the method: as §1
For assay [11], the system named is ZR-75-1. Put plainly: Compound was tested for in vitro growth inhibition of primary panel tumor cell linZR-75-1. The format is functional, cell-based, Homo sapiens. The gist of the method:
as §2

The test system of assay [12] is CH1. The assay is described as follows: Compound was tested for in vitro growth inhibition of Ovarian carcinoma cell line panel CH1. The format is functional, cell-based. The method in brief: as §1

This passage reports IC50 results from ChEMBL document CHEMBL1129059, “Antitumor properties of some 2-[(dimethylamino)methyl]phenylgold(III) complexes” (J Med Chem, 1996).

CISPLATIN: the IC50 (as a rule, the midpoint of a concentration-inhibition curve) came out at 18 µM in [1]; 560 nM in assay [2]; 23 µM in assay [3]; 1200 nM in assay [4]; 23 µM in assay [5]; 17 µM in assay [6]. The IC50 in [7] came out at 167 µM; in assay [8], 163 µM; in assay [9], 10 µM; in [10], 5.2 µM; in assay [11], 27 µM; in [12], 120 nM.
